Data: ChEMBL document CHEMBL3108740, “Design, synthesis, and biological evaluation of 1-phenylpyrazolo[3,4-e]pyrrolo[3,4-g]indolizine-4,6(1H,5H)-diones as new glycogen synthase kinase-3β inhibitors” (J Med Chem, 2013)
In brackets after ≈: the same amount, converted by molar mass. Activity calls are given as the source filed them. No cut-off for these calls is given here.

Assays:
[1] = target: T1, Glycogen synthase kinase-3 beta (Homo sapiens, UniProt P49841); assay: Inhibition of GSK-3beta (unknown origin) using (RREGGMSRPAS(p)VDG as substrate assessed as 32P[gamma-ATP] incorporation into substrate after 15 mins by autoradiography
Target sequence in this assay (P49841 whole entry): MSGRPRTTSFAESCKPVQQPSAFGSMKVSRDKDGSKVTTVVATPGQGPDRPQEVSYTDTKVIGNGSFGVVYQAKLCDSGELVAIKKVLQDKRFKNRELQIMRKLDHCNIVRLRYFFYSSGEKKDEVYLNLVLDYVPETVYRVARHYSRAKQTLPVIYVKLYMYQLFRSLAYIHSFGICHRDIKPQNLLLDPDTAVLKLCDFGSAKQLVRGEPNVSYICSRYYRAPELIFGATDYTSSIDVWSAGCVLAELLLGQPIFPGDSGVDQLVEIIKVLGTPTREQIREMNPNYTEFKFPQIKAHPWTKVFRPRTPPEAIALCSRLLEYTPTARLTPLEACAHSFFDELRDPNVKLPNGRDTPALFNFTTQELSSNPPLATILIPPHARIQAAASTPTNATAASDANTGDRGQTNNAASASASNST

[2] = target: T2, Serine/threonine-protein kinase Sgk1 (Homo sapiens) (UniProt O00141); assay: Inhibition of human recombinant SGK1 using ATP/Ulight-RRRSLLE as substrate at 1 uM after 30 mins by LANCE assay
T2 sequence (whole entry): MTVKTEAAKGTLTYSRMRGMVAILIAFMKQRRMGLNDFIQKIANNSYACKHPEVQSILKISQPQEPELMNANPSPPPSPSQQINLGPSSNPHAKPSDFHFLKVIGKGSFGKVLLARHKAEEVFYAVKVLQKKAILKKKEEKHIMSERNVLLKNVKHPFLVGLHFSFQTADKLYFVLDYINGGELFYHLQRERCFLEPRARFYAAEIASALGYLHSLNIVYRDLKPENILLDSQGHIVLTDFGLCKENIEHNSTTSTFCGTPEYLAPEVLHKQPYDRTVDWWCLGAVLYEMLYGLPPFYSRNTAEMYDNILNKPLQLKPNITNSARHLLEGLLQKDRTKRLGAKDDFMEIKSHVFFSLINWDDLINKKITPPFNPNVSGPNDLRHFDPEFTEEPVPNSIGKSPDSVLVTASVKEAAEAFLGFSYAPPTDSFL
Summary of the method: (§1)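 Selectivity panel of 17 human protein kinases, each tested at a single 1 µM concentration. Read-out was percent inhibition of kinase activity. Values are the average of two independent measurements.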

[3] = target: T1, Glycogen synthase kinase-3 beta; assay: Inhibition of human GSK-3beta-mediated tau phosphorylation in doxycycline/synthetic tau fibril-induced HEK293 cells assessed as increase in faster-migrating AT180 band at 1 uM after 48 hrs by Immunoblotting analysis; format: cell-based
Summary of the method: (§2)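 HEK-293 cells express full-length 4-repeat tau (T40) carrying P301L under a doxycycline-regulated promoter. Doxycycline induces expression; 48 h later cells are seeded with synthetic fibrils made from recombinant tau. They are then treated with 1 µM compound or vehicle for 48 h, with non-fibril cells as controls. Lysates are immunoblotted with AT180 (pT231/pS235), 17025 (total tau) and GAPDH as loading control.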
Target sequence in this assay (P49841 whole entry, looked up): as the sequence (P49841 whole entry) above

[4] = target: Glycogen synthase kinase-3 alpha (Homo sapiens) (UniProt P49840); assay: Inhibition of human recombinant GSK-3alpha using ATP/Ulight-CFFKNIVTPRTPPPSQGK-amide as substrate at 1 uM after 60 mins by LANCE assay; summary of the method: as §1
[5] = target: T1, Glycogen synthase kinase-3 beta; assay: Inhibition of GSK3beta in human OVCAR8 cells up to 5 uM; format: cell-based; details: OVCAR-8
Summary of the method: (§3)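 Ovarian carcinoma OVCAR-8 cells and their cognate P-glycoprotein-overexpressing line NCI/ADR-RES. Compound tested at concentrations up to 5 µM.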
Target sequence in this assay (P49841 whole entry, looked up): as the sequence (P49841 whole entry) above

[6] = target: T3, Aurora kinase A (Homo sapiens) (UniProt O14965); assay: Inhibition of human recombinant Aurora A expressed in insect sf21 cells using ATP/Ulight-RRRSLLE as substrate at 1 uM after 15 mins by LANCE assay; summary of the method: as §1
T3 sequence (whole entry): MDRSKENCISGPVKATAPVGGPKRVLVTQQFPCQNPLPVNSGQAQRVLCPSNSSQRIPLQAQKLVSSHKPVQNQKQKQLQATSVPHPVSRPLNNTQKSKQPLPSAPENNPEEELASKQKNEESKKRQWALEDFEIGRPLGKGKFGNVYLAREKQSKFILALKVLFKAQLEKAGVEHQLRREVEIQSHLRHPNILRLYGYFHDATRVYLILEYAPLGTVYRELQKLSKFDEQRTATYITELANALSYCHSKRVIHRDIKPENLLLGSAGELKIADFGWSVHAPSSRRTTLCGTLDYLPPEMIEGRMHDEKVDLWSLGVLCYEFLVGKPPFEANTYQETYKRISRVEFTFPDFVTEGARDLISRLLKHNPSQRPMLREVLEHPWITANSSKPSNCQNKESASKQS

[7] = target: Cyclin-dependent kinase 2 (Homo sapiens, UniProt P24941); assay: Inhibition of human recombinant CDK2 using ATP/Ulight-CFFKNIVTPRTPPPSQGK-amide as substrate after 30 mins by LANCE assay
[8] = target: Vascular endothelial growth factor receptor 2 (Homo sapiens) (UniProt P35968); assay: Inhibition of human recombinant VGFR2 expressed in insect sf9 cells using ATP/Ulight-CAGAGAIETDKEYYTVKD as substrate at 1 uM after 60 mins by LANCE assay; summary of the method: as §1
Sequence of Vascular endothelial growth factor receptor 2 (Homo sapiens) (P35968 whole entry): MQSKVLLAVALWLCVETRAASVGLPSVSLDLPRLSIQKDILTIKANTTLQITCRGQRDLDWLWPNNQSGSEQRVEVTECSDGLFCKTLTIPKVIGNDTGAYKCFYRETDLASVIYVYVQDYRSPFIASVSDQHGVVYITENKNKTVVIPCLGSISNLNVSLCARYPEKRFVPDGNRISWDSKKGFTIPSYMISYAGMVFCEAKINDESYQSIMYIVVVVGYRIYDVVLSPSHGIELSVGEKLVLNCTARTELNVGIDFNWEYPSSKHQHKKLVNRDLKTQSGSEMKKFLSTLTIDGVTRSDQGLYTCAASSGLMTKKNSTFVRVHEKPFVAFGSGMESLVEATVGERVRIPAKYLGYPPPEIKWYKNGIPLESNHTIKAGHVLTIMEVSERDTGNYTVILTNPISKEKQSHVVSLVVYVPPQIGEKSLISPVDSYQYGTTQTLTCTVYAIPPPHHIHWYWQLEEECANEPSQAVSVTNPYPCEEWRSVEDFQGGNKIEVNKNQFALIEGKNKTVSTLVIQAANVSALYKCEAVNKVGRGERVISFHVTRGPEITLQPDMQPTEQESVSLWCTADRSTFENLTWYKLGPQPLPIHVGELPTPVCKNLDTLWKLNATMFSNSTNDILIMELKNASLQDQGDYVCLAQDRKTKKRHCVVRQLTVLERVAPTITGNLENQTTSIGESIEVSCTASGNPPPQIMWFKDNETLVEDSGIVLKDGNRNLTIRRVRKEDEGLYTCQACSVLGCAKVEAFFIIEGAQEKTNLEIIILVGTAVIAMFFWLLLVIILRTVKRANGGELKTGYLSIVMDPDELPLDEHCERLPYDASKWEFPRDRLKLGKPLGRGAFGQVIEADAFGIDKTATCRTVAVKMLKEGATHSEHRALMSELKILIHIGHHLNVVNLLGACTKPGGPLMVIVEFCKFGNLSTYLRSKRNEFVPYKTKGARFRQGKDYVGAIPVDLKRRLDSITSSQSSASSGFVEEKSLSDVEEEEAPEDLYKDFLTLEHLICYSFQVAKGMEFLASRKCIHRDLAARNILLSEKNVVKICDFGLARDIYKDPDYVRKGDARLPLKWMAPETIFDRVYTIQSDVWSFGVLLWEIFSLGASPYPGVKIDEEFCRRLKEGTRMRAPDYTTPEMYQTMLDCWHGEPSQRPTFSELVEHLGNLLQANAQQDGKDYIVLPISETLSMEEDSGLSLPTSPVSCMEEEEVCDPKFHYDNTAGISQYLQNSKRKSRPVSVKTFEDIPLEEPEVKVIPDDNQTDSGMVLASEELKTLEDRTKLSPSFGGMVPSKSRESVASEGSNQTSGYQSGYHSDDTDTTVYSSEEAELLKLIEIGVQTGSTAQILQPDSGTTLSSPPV

[9] = target: Serine/threonine-protein kinase RAF and Dual specificity mitogen-activated protein kinase kinase 1 (Raf/MEK) (Homo sapiens) (UniProt P04049+Q02750); assay: Inhibition of human RAF1/MEK1 at 1 uM; format: protein assay; summary of the method: as §1
[10] = target: Leucine-rich repeat serine/threonine-protein kinase 2 (Homo sapiens) (UniProt Q5S007); assay: Inhibition of human recombinant LRRK2 expressed in insect cells using ATP/Ulight-RRRSLLE as substrate at 1 uM after 60 mins by LANCE assay; summary of the method: as §1
Homo sapiens [11] = species on record: Homo sapiens; assay: Inhibition of human recombinant PKA alpha expressed in Escherichia coli using ATP/Ulight-RRRSLLE as substrate at 1 uM after 10 mins by LANCE assay
Summary of the method: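 Single-concentration (1 µM) percent inhibition within a 17-member human kinase panel. Values are the average of two independent measurements.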

[12] = target: Mitogen-activated protein kinase 3 (Homo sapiens) (UniProt P27361); assay: Inhibition of human recombinant ERK1 expressed in Escherichia coli using ATP/Ulight-CFFKNIVTPRTPPPSQGK-amide as substrate at 1 uM after 30 mins by LANCE assay; summary of the method: as §1
[13] = target: Platelet-derived growth factor receptor beta (Homo sapiens) (UniProt P09619); assay: Inhibition of human recombinant PDGFRbeta expressed in insect cells using ATP/Ulight-PolyGAT[EAY(1:1:1)]n as substrate at 1 uM after 30 mins by LANCE assay; summary of the method: as §1
Sequence of Platelet-derived growth factor receptor beta (Homo sapiens) (P09619 whole entry): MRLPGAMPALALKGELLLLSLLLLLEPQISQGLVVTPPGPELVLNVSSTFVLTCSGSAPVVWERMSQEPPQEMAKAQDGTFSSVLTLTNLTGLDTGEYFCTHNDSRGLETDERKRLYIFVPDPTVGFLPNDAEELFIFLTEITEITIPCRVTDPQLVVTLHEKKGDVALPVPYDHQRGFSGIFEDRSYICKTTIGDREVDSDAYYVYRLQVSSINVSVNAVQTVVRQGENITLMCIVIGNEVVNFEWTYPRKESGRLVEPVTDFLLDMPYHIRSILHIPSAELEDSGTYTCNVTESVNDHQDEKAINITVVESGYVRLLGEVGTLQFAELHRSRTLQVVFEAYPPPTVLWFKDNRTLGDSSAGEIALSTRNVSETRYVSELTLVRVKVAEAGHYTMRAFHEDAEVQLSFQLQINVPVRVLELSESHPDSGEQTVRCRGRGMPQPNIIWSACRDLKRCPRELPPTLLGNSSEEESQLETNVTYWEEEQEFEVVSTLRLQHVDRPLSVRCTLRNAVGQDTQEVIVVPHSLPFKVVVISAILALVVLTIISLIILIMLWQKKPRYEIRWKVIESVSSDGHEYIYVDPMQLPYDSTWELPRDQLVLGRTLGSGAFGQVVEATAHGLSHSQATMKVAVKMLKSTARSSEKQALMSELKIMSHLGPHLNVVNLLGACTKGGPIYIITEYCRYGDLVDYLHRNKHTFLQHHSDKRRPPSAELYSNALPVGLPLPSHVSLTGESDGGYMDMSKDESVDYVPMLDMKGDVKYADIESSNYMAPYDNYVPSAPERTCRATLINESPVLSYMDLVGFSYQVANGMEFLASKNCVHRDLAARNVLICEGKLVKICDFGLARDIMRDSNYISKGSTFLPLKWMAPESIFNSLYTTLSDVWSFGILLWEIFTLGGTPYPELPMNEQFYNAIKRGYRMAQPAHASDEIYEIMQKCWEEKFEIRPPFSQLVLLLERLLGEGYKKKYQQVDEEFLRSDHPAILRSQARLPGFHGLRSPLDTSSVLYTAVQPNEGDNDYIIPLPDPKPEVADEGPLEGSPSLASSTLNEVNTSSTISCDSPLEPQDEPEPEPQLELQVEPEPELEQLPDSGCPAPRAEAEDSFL

Homo sapiens [14] = species on record: Homo sapiens; assay: Selectivity ratio of IC50 for human recombinant CDK2 to IC50 for GSK-3beta (unknown origin)
[15] = target: Proto-oncogene tyrosine-protein kinase receptor Ret (Homo sapiens) (UniProt P07949); assay: Inhibition of human recombinant RET expressed in insect cells using ATP/biotinyl-betaAbetaAbetaAAEEEEYFELVAKKK as substrate at 1 uM after 30 mins by HTRF assay; summary of the method: as §1
Sequence of Proto-oncogene tyrosine-protein kinase receptor Ret (Homo sapiens) (P07949 whole entry): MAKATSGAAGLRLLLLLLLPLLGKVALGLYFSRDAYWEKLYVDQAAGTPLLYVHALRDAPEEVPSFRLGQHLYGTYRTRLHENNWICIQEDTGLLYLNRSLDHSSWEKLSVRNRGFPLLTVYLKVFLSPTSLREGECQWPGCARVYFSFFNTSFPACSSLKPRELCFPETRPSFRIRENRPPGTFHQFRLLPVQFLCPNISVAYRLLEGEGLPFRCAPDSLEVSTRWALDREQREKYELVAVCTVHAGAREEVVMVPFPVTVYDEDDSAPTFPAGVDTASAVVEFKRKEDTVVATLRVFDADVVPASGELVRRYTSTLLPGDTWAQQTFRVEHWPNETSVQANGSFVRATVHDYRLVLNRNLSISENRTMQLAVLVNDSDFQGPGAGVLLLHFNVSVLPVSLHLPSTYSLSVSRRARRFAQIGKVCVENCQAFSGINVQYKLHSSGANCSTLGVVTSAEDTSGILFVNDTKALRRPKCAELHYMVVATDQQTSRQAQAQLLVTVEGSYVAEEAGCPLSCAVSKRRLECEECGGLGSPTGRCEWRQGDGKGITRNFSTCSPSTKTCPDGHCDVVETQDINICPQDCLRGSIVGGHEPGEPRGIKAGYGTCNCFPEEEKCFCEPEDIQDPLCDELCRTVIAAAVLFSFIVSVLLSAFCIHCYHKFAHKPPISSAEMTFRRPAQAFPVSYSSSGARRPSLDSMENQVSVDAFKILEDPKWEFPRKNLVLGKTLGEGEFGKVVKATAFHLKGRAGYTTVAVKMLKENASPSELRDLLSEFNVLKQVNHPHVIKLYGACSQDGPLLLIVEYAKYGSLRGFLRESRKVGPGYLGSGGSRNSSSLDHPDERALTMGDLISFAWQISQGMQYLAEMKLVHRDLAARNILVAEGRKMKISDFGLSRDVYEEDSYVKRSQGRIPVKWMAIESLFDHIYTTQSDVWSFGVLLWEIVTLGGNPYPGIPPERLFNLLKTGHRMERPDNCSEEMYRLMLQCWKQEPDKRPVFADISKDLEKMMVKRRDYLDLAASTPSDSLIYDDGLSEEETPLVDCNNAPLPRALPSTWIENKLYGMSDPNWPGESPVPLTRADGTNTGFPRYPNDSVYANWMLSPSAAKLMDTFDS

[16] = Aqueous solubility of the compound at pH 7.4; format: physicochemical
[17] = target: T1, Glycogen synthase kinase-3 beta; assay: Inhibition of human GSK-3beta-mediated tau phosphorylation in doxycycline/synthetic tau fibril-induced HEK293 cells assessed as increase in faster-mobility 17025 band at 1 uM after 48 hrs by Immunoblotting analysis; format: cell-based; summary of the method: as §2
Target sequence in this assay (P49841 whole entry, looked up): as the sequence (P49841 whole entry) above

[18] = target: Receptor-type tyrosine-protein kinase FLT3 (Homo sapiens) (UniProt P36888); assay: Inhibition of human FLT3 at 1 uM; summary of the method: as §1
[19] = target: cAMP-dependent protein kinase catalytic subunit alpha (Homo sapiens) (UniProt P17612); assay: Inhibition of human PKAalpha at 1 uM; summary of the method: as §1
[20] = target: T1, Glycogen synthase kinase-3 beta; assay: Inhibition of human GSK-3beta-mediated tau phosphorylation in doxycycline/synthetic tau fibril-induced HEK293 cells assessed as decrease in slow mobility of AT180 band at 1 uM after 48 hrs by Immunoblotting analysis; format: cell-based; summary of the method: as §2
Target sequence in this assay (P49841 whole entry, looked up): as the sequence (P49841 whole entry) above

[21] = target: T1, Glycogen synthase kinase-3 beta; assay: Inhibition of GSK3beta in human NCI/ADR-RES cells up to 5 uM; format: cell-based; summary of the method: as §3
Target sequence in this assay (P49841 whole entry, looked up): as the sequence (P49841 whole entry) above

[22] = target: Cyclin-dependent kinase 5/CDK5 activator 1 (Homo sapiens) (UniProt Q00535+Q15078); assay: Inhibition of human recombinant CDK5/p35 expressed in insect cells using ATP/Ulight-CFFKNIVTPRTPPPSQGK-amide as substrate at 1 uM after 60 mins by LANCE assay; summary of the method: as §1
[23] = target: T4, Mitogen-activated protein kinase 13 (Homo sapiens) (UniProt O15264); assay: Inhibition of human recombinant P38delta expressed in Escherichia coli using ATP/Ulight-CFFKNIVTPRTPPPSQGK-amide as substrate at 1 uM after 15 mins by LANCE assay; summary of the method: as §1
T4 sequence (whole entry): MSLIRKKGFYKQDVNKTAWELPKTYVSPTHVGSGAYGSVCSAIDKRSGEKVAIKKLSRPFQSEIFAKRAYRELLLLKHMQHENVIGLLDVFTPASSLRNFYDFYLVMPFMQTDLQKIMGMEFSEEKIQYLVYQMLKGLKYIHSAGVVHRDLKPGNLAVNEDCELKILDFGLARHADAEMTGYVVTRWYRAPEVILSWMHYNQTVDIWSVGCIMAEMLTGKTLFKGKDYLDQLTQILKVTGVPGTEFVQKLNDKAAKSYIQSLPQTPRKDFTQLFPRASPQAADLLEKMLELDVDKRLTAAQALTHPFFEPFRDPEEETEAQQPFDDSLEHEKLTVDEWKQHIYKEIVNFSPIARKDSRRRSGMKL

[24] = target: Calcium/calmodulin-dependent protein kinase type II subunit alpha (Homo sapiens) (UniProt Q9UQM7); assay: Inhibition of human recombinant CaMK2alpha using ATP/Ulight-CGSGSGRPRTSSFAEG as substrate at 1 uM after 30 mins by LANCE assay; summary of the method: as §1
Sequence of Calcium/calmodulin-dependent protein kinase type II subunit alpha (Homo sapiens) (Q9UQM7 whole entry): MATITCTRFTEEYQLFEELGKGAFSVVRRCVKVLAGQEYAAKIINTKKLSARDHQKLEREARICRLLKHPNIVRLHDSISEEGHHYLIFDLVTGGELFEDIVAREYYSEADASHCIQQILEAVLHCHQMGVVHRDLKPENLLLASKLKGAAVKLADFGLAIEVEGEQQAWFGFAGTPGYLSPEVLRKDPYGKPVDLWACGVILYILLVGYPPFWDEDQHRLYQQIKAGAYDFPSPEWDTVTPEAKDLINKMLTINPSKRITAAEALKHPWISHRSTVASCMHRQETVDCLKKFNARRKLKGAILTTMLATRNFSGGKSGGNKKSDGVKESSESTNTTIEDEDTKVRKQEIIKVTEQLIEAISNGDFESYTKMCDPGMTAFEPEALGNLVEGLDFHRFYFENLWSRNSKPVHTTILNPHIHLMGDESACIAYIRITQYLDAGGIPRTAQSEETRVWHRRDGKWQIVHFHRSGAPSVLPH

[25] = target: Tyrosine-protein kinase Fyn (Homo sapiens) (UniProt P06241); assay: Inhibition of human recombinant Fyn expressed in insect cells using ATP/biotinyl-betaAbetaAbetaAYQAEENTYDEYEN as substrate at 1 uM after 60 mins by HTRF assay; summary of the method: as §1
[26] = target: Rho-associated protein kinase 1 (Homo sapiens) (UniProt Q13464); assay: Inhibition of human recombinant ROCK1 using ATP/Ulight-RRRSLLE as substrate at 1 uM after 30 mins by LANCE assay; summary of the method: as §1

**Q.** With `COc1ccccc1-n1ncc2c3c(c4cccn4c21)C(=O)NC3=O` as the compound, how does the IC50 [1] read?
**A.** The IC50 was 1 µM.

**Q.** Which IC50 [1] does the source give for `Cc1nn(-c2ccccc2)c2c1c1c(c3cccn32)C(=O)NC1=O` here?
**A.** Its IC50 is 0.69 µM.

**Q.** With `O=C1NC(=O)c2c1c1cnn(-c3ccccc3)c1n1cccc21` as the compound, how does the IC50 [1] read?
**A.** Its IC50 is 1.69 µM.

**Q.** For `Cc1ccccc1-n1nc(C)c2c3c(c4cccn4c21)C(=O)NC3=O`, which IC50 [1] is on record?
**A.** The IC50 was 0.44 µM.

**Q.** Which results are given for `Cc1nn(-c2ccc(Cl)cc2Cl)c2c1c1c(c3cccn32)C(=O)NC1=O`?
**A.** inhibition [2]: < 10%; inhibition [3]: Active; inhibition [4]: 98.3%; inhibition [5]: inactive; inhibition [6]: < 10%; IC50 [7]: 2.8 µM; inhibition [8]: < 10%; inhibition [9]: < 10%; inhibition [10]: < 10%; inhibition (Homo sapiens [11]): < 10%; inhibition [12]: < 10%; inhibition [13]: 13.7%; Ratio IC50 (Homo sapiens [14]): > 10; inhibition [15]: < 10%; IC50 [1]: 0.24 µM; solubility [16]: 3.1 µM (≈ 1.19 µg/mL); inhibition [17]: Active; inhibition [18]: 30%; inhibition [19]: < 10%; inhibition [20]: Active; inhibition [21]: inactive; inhibition [22]: < 10%; inhibition [23]: < 10%; inhibition [24]: < 10%; inhibition [25]: < 10%; inhibition [26]: < 10%

**Q.** Which IC50 [1] does the source give for `O=C1NC(=O)c2c1c1cnn(-c3ccccc3Cl)c1n1cccc21` here?
**A.** Its IC50 is 0.81 µM.

**Q.** With `Cc1ccccc1-n1ncc2c3c(c4cccn4c21)C(=O)NC3=O` as the compound, how does the IC50 [1] read?
**A.** Its IC50 is 1.21 µM.

**Q.** Which IC50 [1] does the source give for `Cc1nn(-c2ccccc2Cl)c2c1c1c(c3cccn32)C(=O)NC1=O` here?
**A.** The IC50 was 0.94 µM.
